Assay results as given in ChEMBL document CHEMBL1153204, “Novel purine and pyrazolo[3,4-d]pyrimidine inhibitors of PI3 kinase-alpha: Hit to lead studies” (Bioorg Med Chem Lett, 2010).
Calls of active or inactive are those of the source. The calls are words filed in the database; no cut-off is given here.

Experiments:
[1] = molecular target: Phosphatidylinositol 4,5-bisphosphate 3-kinase catalytic subunit alpha isoform (Homo sapiens, UniProt P42336); assay: Inhibition of GST-GRP1-fused PI3Kalpha by microtiter plate based fluorescence polarization assay
[2] = molecular target: Phosphatidylinositol 4,5-bisphosphate 3-kinase catalytic subunit gamma isoform (Homo sapiens, UniProt P48736); assay: Inhibition of GST-GRP1-fused PI3Kgamma by microtiter plate based fluorescence polarization assay
How it was run: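 Fluorescence polarization assay monitoring PIP3 production by PI3K p110α or p110γ. IC50 values are the means of two experiments, SD ±10%.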

Caco-2 = assay: Antiproliferative activity against human Caco-2 cells; assay type: functional, cell-based
How it was run: (§1)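 Growth densities of Caco-2 (colorectal), LoVo (colon) and PC3MM2 (prostate) adenocarcinoma cultures monitored after compound exposure to measure proliferation.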

LoVo = assay: Antiproliferative activity against human LoVo cells; assay type: functional, cell-based; how it was run: as §1
PC-3 = assay: Antiproliferative activity against human PC3 cells; assay type: functional, cell-based; how it was run: as §1
[3] = Selectivity ratio of IC50 for PI3Kgamma to IC50 for PI3Kalpha
[4] = Selectivity ratio of IC50 for human TOR to IC50 for PI3Kalpha
[5] = molecular target: Serine/threonine-protein kinase mTOR (Homo sapiens, UniProt P42345); assay: Inhibition of human TOR in HEK293 cells by DELFIA; assay type: cell-based
How it was run: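 DELFIA-format assay detecting phosphorylated His6-S6K substrate. IC50 values are the means of two experiments, SD ±10%.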

MDA-MB-361 = assay: Inhibition of PI3K in human MDA-MB-361 cells assessed as reduction of phosphorylated Akt (T308) level at 3 to 30 uM after 4 hrs by immunoblotting; assay type: cell-based
How it was run: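 MDA-361 breast adenocarcinoma cells were treated in growth media for 4 h with the indicated doses, with a DMSO control. Lysates were immunoblotted for phospho-Akt T308, and for cleaved PARP as an apoptosis marker.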

Sequence of Phosphatidylinositol 4,5-bisphosphate 3-kinase catalytic subunit alpha isoform (P42336 whole entry, the tested form may be a part, canonical isoform): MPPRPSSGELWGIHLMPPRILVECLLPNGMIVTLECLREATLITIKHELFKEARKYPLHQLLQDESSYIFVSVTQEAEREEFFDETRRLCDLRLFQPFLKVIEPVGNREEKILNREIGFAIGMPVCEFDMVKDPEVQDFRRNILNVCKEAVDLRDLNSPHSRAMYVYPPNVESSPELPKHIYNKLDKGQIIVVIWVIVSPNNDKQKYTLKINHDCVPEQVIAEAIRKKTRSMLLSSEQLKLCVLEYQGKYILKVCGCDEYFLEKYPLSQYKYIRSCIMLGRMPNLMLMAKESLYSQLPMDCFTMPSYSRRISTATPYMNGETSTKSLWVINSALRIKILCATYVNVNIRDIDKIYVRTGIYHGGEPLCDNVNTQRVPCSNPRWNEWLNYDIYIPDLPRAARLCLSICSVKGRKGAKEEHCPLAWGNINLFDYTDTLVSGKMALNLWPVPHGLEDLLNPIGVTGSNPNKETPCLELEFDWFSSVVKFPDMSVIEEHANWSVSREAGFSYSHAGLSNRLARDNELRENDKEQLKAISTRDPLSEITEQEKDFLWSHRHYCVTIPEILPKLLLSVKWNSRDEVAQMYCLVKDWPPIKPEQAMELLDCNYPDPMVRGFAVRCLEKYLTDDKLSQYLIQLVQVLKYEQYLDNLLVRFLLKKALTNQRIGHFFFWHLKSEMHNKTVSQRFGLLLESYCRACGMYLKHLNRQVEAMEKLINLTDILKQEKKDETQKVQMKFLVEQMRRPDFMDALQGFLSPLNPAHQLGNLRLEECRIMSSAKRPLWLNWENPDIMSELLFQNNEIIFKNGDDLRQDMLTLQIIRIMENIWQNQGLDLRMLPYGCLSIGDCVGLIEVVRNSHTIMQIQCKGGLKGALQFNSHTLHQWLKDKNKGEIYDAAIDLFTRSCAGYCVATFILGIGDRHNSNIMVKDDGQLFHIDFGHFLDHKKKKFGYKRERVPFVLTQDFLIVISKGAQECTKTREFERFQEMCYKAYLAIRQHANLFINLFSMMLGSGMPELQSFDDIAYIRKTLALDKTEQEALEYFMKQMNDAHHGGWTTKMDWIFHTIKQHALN
Sequence of Phosphatidylinositol 4,5-bisphosphate 3-kinase catalytic subunit gamma isoform (P48736 whole entry, the tested form may be a part, canonical isoform): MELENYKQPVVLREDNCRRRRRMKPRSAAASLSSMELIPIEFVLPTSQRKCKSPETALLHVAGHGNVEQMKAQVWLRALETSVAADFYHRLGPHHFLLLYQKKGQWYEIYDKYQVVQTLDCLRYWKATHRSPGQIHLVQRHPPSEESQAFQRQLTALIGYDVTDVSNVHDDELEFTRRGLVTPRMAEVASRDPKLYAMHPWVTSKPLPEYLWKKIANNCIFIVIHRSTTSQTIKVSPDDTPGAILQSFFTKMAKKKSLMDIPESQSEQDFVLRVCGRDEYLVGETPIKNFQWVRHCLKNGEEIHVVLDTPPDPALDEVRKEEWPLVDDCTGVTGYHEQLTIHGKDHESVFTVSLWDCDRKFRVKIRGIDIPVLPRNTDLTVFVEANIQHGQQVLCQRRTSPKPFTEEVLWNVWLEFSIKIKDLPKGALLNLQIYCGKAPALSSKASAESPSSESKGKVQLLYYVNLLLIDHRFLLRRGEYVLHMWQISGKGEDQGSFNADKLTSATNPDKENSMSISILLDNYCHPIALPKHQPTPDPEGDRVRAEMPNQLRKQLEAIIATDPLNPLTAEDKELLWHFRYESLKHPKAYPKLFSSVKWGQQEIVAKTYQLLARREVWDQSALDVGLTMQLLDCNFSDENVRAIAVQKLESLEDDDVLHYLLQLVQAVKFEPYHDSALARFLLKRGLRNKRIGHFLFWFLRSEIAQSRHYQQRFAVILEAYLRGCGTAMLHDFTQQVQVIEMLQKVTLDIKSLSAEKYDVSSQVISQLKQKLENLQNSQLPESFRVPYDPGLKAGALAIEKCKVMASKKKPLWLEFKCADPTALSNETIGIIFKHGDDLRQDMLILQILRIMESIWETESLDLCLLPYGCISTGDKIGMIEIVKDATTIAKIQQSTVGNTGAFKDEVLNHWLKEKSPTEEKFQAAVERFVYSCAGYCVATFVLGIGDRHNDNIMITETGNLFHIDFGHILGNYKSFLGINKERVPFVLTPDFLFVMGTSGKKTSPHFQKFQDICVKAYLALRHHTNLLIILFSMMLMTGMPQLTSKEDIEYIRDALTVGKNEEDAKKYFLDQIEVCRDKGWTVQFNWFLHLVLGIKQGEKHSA

Row | Structure (SMILES) | IC50 [1] | IC50 [2] | IC50 (Caco-2) | IC50 (LoVo) | IC50 (PC-3) | Ratio IC50 [3] | Ratio IC50 [4] | IC50 [5] | inhibition (MDA-MB-361)
1 | c1csc(-c2nc(N3CCOCC3)c3nc[nH]c3n2)c1 | 640 nM | 6740 nM | > 10000 nM | > 10000 nM | > 10000 nM | – | – | – | –
2 | CS(=O)(=O)c1ccc(-c2nc(N3CCOCC3)c3nc[nH]c3n2)cc1 | 1760 nM | 5830 nM | – | – | – | – | – | – | –
3 | Oc1ccc(-c2nc(N3CCOCC3)c3nc[nH]c3n2)cc1 | 2540 nM | 8560 nM | – | – | – | – | – | – | –
4 | OCc1cccc(-c2nc(N3CCOCC3)c3ncn(C4CCN(Cc5ccccc5)CC4)c3n2)c1 | – | – | 5170 nM | 1050 nM | 1280 nM | – | – | 691 nM | Active
5 | OCc1cccc(-c2nc(N3CCOCC3)c3ncn(CC4CCN(Cc5ccccc5)CC4)c3n2)c1 | 248 nM | 1650 nM | 5790 nM | 3080 nM | 9270 nM | – | – | – | –
6 | c1nc2c(N3CCOCC3)nc(-c3ccc4c(c3)OCCO4)nc2[nH]1 | 3480 nM | 7580 nM | – | – | – | – | – | – | –
7 | c1cc2ccc(-c3nc(N4CCOCC4)c4nc[nH]c4n3)cc2[nH]1 | 2330 nM | 7370 nM | – | – | – | – | – | 150 nM | –
8 | OCc1ccc(-c2nc(N3CCOCC3)c3nc[nH]c3n2)cc1 | 2890 nM | 7970 nM | – | – | – | – | – | – | –
9 | CS(=O)(=O)c1cccc(-c2nc(N3CCOCC3)c3nc[nH]c3n2)c1 | 3900 nM | 7910 nM | – | – | – | – | – | – | –
10 | c1nc2c(N3CCOCC3)nc(-c3ccc4c(c3)OCO4)nc2[nH]1 | 1210 nM | 6910 nM | – | – | – | – | – | – | –
11 | CS(=O)(=O)Nc1cccc(-c2nc(N3CCOCC3)c3nc[nH]c3n2)c1 | 4380 nM | 7910 nM | – | – | – | – | – | – | –
12 | c1nc2c(N3CCOCC3)nc(-c3ccoc3)nc2[nH]1 | 3790 nM | 11000 nM | – | – | – | – | – | – | –
13 | NC(=O)c1ccc(-c2nc(N3CCOCC3)c3nc[nH]c3n2)cc1 | 6700 nM | 10000 nM | – | – | – | – | – | – | –
14 | Oc1ccccc1-c1nc(N2CCOCC2)c2nc[nH]c2n1 | 667 nM | 5140 nM | > 10000 nM | 7310 nM | > 10000 nM | – | – | – | –
15 | c1nc2c(N3CCOCC3)nc(-c3ccsc3)nc2[nH]1 | 2380 nM | 8000 nM | – | – | – | – | – | – | –

The next lines start with results.

Row | IC50 [1] | IC50 [2] | IC50 (Caco-2) | IC50 (LoVo) | IC50 (PC-3) | Ratio IC50 [3] | Ratio IC50 [4] | IC50 [5] | Structure (SMILES) | inhibition (MDA-MB-361)
16 | 58 nM | – | 4500 nM | 1870 nM | 2360 nM | 11 | > 100 | – | OCc1cccc(-c2nc(N3CCOCC3)c3ncn(C4CCNCC4)c3n2)c1 | –
17 | 80 nM | 10800 nM | > 10000 nM | 1950 nM | 1110 nM | – | – | – | Oc1cccc(-c2nc(N3CCOCC3)c3ncn(C4CCN(Cc5ccccc5)CC4)c3n2)c1 | –
18 | 2910 nM | 8300 nM | – | – | – | – | – | – | N#Cc1cccc(-c2nc(N3CCOCC3)c3nc[nH]c3n2)c1 | –
19 | 232 nM | – | – | – | – | – | – | 2380 nM | Oc1cccc(-c2nc(N3CCOCC3)c3nc[nH]c3n2)c1 | –
20 | 199 nM | 2380 nM | 6490 nM | 3510 nM | 7350 nM | – | – | – | Oc1cccc(-c2nc(N3CCOCC3)c3ncn(CC4CCN(Cc5ccccc5)CC4)c3n2)c1 | –
21 | 65 nM | 131 nM | 4040 nM | 2020 nM | 1520 nM | – | – | 870 nM | Oc1cccc(-c2nc(N3CCOCC3)c3ncn(C4CCNCC4)c3n2)c1 | –
22 | – | 993 nM | 5580 nM | 1580 nM | 922 nM | – | – | – | Oc1cccc(-c2nc(N3CCOCC3)c3cnn(C4CCNCC4)c3n2)c1 | –
23 | 3770 nM | 10300 nM | – | – | – | – | – | – | Oc1cccc(-c2nc(N3CCCCC3)c3nc[nH]c3n2)c1 | –
24 | 25 nM | 975 nM | 1340 nM | 511 nM | 345 nM | – | – | 90 nM | OCc1cccc(-c2nc(N3CCOCC3)c3cnn(C4CCN(Cc5ccccc5)CC4)c3n2)c1 | –
25 | – | 2370 nM | 5970 nM | 1610 nM | 940 nM | – | – | 83 nM | Oc1cccc(-c2nc(N3CCOCC3)c3cnn(C4CCN(Cc5ccccc5)CC4)c3n2)c1 | –
